This is a sample that favours compounds with a hit; in the whole collection about 0.59% have one here.
TRPN1 ag: agonists of zebrafish TRPN1 channel | HEK293 zebrafish TRPN1-YFP, Fluo-8 calcium fluorescence; 100% = response to 87 µM carbachol | AID 1424 | 220,000 tested, 0.18% active | activation, % at 3 µM;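 active = activation above its plate's cutoff, the mean activation of test wells on that plate plus 3 SD, cut at about 19% in these data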
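System: zebrafish TRPN1-YFP in HEK293 cells / Dosing: 3 µM single point / Timing: dye loading 1 h at 37 °C, then 30 min room temperature / Signal: Fluo-8 calcium fluorescence, excitation 470-495 nm, emission 515-575 nm / Read-out basis: percent activation from peak over basal fluorescence ratio, control-normalized / Control set: high carbachol 87 µM, low DMSO alone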
TRPML3 agonist: human mucolipin-3 channel agonism. Q8TDD5. HEK293 TRPML3-YFP, Fluo-8 calcium fluorescence; 100% = the carbachol control signal. activation, % at 3 µM. 220,000 tested, 0.29% active;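 active = activation above its plate's cutoff, the mean activation of the plate's test wells plus 3 SD, cut at about 12% in these data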
Target sequence (Q8TDD5 whole entry, looked up): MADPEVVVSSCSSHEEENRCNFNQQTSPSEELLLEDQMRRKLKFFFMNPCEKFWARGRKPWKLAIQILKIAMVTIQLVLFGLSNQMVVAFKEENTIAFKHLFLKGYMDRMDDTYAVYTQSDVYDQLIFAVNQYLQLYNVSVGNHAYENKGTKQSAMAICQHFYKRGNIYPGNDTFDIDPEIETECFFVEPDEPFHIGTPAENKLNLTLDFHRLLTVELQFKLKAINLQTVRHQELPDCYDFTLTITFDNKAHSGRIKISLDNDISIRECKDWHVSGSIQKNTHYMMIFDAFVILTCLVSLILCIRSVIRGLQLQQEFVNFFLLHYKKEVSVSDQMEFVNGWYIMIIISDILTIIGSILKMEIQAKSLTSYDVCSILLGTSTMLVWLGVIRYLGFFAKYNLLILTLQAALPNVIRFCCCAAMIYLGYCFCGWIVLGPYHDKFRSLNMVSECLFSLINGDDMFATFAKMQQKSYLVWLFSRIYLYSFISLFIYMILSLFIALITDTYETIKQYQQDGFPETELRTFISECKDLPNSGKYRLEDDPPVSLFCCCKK
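Material: HEK293 cells stably carrying human TRPML3-YFP; compound dosing: single dose, 3 µM final nominal compound, 0.3% DMSO final; incubation: 1-h 37 °C dye load, 5-s basal, 120-s post-compound reads; technique: Fluo-8 intracellular calcium fluorescence, excitation 470-495 nm, emission 515-575 nm; read-out basis: percent activation from peak-to-basal fluorescence ratio, scaled between DMSO and carbachol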
OXTR potentiator: human OXTR potentiation. P30559. CHO-OTR cells, Fluo-8 calcium fluorescence, potentiator mode; 0% = oxytocin EC15, 100% = EC100. activation, % at 3 µM. 320,000 tested, 0.061% active. AID 2445;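 active = activation above that plate's cutoff, the mean activation of tested compounds plus 3 SD, cut at about 6.6% in these data, passing the limit was not always enough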
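System: human OTR in CHO cells / Also added: sub-maximal oxytocin, roughly EC15 / Control set: EC15 oxytocin low, 75 nM oxytocin high / Schedule: 6 min compound pre-incubation at room temperature, 100 s kinetic read / Compound: single-point 3.0 µM / Replication: singlicate / Technique: Fluo-8 calcium dye fluorescence / Read-out basis: % activation of max/min ratio relative to oxytocin controls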
OXTR ag: human OXTR agonism; activation, % at 3 µM; 320,000 tested, 0.32% active; CHO-OTR cells, Fluo-8 calcium fluorescence; normalized: DMSO 0%, oxytocin 100%; AID 2435; P30559;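 active = activation above the mean of all tested compounds plus 3 SD, cutoff set per screening run, cut at about 20% in these data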;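 note: peak over basal fluorescence ratio from a 100 s FLIPR kinetic read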
V1R ag counter: V1a receptor agonism, counter-screen for OXTR agonists; activation, % at 3 µM; 320,000 tested, 0.25% active; P37288; AID 2797; CHO-V1R cells, Fluo-8 calcium fluorescence, agonist mode; 0% DMSO, 100% 3 nM vasopressin;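 active = activation above the mean activation of all tested compounds plus 3 SD, per screening run, cut at about 20% in these data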;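 note: signal is peak over basal fluorescence ratio across a 100 second FLIPR read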
A number is an active result; 0 = inactive; - = no result shown; + = active, no number.

SMILES	TRPN1 ag	TRPML3 agonist	OXTR potentiator	OXTR ag	V1R ag counter
CCc1ccc(NC(=O)COC(=O)CC2CCCC2)cc1	-	-	0	0	0
CCC(C(=O)Oc1c(C(C)C)cccc1C(C)C)c1ccccc1 (stereo not drawn)	-	-	0	0	0
COc1ccc(CC(=O)NC(=S)Nc2cccc(CO)c2)cc1	-	-	0	28.1	27.2
CCOc1ccc(CCNC(=O)c2cccc(NC3=NC4CS(=O)(=O)CC4S3)c2)cc1 (stereo not drawn)	-	-	0	0	0
CC1=NN2C(=N)/C(=C\c3cc(C)n(-c4ccccc4)c3C)C(=O)N=C2S1	0	0	0	0	0
COc1ccc(Cc2nnc(Nc3c(C)cccc3C)o2)cc1OC	0	0	0	0	0
CCOc1ccc(S(=O)(=O)N2CCCCC2)c2ccccc12	0	62	0	0	0
O=[N+]([O-])c1ccc(O)c(/C=N/n2cnc3ccccc32)c1	0	0	0	21	0
CCOC(=O)c1c(CSC(=N)N)n(-c2ccc(C)cc2)c2cc(Br)c(OC(C)=O)cc12	0	0	0	31.5	21.6
CCOC(=O)N1CCN(C(=O)c2cc(S(=O)(=O)N3CCc4ccccc43)ccc2OC)CC1	-	-	0	0	0
CCNc1c2c3c(cccc3n(C)c1=O)C(=O)c1ccccc1-2	195	88	0	140	181
COc1ccc(N(C)C(=O)c2ccc3nc(-c4ccccc4)c(-c4ccccc4)nc3c2)cc1	0	0	0	0	0
COc1ccc(NC(=O)/C(=C\c2ccccc2)NC(=O)c2ccco2)cc1	-	-	0	0	0
CCS(=O)(=O)Nc1ccc(C2=NN(C(=O)c3ccco3)C(c3ccc(C)cc3)C2)cc1 (stereo not drawn)	0	0	11	0	0
Nc1nc(C2CC2)c(Sc2sc(N)nc2C2CC2)s1	0	0	0	24.6	25.1
CC(C)(C)C(=O)NC(=S)NNC(=O)c1ccncc1	0	0	0	0	0
CCOc1ccc(N2CC(C(=O)NCCCc3ccccc3)CC2=O)cc1 (stereo not drawn)	-	-	0	0	0
Cc1ccc(OCCC(=O)OCC(=O)Nc2ccc3[nH]c(=O)[nH]c3c2)cc1	-	-	0	0	0
CC(C)(C)OC(=O)NNC(=O)c1cccs1	0	0	0	0	0
CN(C)c1ccc(/C=C(\C#N)C(=O)c2ccccc2)cc1	58.2	38.2	0	80.0	53.3
COc1ccc(-[n+]2c(C)cc(/C=C3\Sc4ccccc4N3C)cc2C)cc1	19.4	0	0	0	0
O=C1OC2(c3ccccc31)c1cc(I)c(O)c(I)c1Oc1c2cc(I)c(O)c1I	-	-	0	670	659
COc1cccc(NC(=O)C2CCOC2=O)c1 (stereo not drawn)	-	-	0	0	0
Cc1ccc(NC(=O)Nc2cccc([N+](=O)[O-])c2)cc1F	23	12	0	0	0
CN(C)/C=N/NC(=O)c1ccc(Cl)cc1	34.1	46.3	0	0	0
SMILES	TRPN1 ag	TRPML3 agonist	OXTR potentiator	OXTR ag	V1R ag counter
CC(C)(O)c1cc2ccc(C#CCCN3C(=O)c4ccccc4C3=O)cc2c(=O)o1	-	-	0	0	0
CN(C)CCCNS(=O)(=O)c1ccc(N2CCC(c3ccc(Cl)cc3)=N2)cc1	0	0	0	20	0
Cn1c(=O)c(NCCO)c2c3c(cccc31)C(=O)c1ccccc1-2	454	282	0	522	569
O=C(/C=C/c1cccs1)NC(=S)NNC(=O)c1ccccc1O	20.9	14.5	0	0	0
Cn1c(=O)c(NCCc2ccccc2)c2c3c(cccc31)C(=O)c1ccccc1-2	126	83	0	213	279
CN(CCc1ccccn1)C(=O)CC1C(=O)NCCN1Cc1cccc(F)c1 (stereo not drawn)	-	-	0	0	0
N#CC(C#N)=C(Nc1ccc(F)cc1)SCc1cccc(Br)c1	25.2	20.8	0	0	0
Nc1ccc(-c2c3ccc(=O)cc-3oc3cc(O)ccc23)cc1C(=O)O	-	-	0	292	261
CCOc1cc(NC(=S)Nc2ccccc2)c(OCC)cc1NC(=O)c1ccccc1	0	76.7	0	0	0
COc1ccc(NC(=O)/C(C#N)=C/c2ccc(Br)o2)cc1	0	0	0	0	0
O=C(Cc1ccc(Cl)cc1)Nc1ncc([N+](=O)[O-])s1	22.4	0	-	-	-
COc1ccc(N=Nc2nc3ccc(Br)cc3n2C)cc1	39	30	0	0	0
CCc1ccc(Nc2n[n+](-c3ccccc3)c(-c3ccc(OCc4ccccc4)cc3)s2)cc1	-	-	0	0	0
CCN(CC)S(=O)(=O)c1ccc(/C=C/C(=O)OCC(=O)NCc2cccs2)cc1	-	-	0	0	0
CCN(CC)c1ccc(/C=C(/C#N)c2nc3ccccc3[nH]2)c(OC(C)C)c1	23.8	15.0	0	51.4	43.8
COc1ccc(CC(=O)NC(=S)Nc2cccc(C)c2)cc1	-	-	0	26.1	26.5
O=C(Nc1ccc(Cl)cc1)Nc1csc([N+](=O)[O-])c1	22	15	0	0	0
CCn1nnnc1SCC(=O)Nc1ccc(OC)cc1	0	0	0	0	0
CC1=Nc2ccccc2/C1=C/c1sc(=N)n(-c2nccs2)c1O	0	0	0	22.9	25.7
CCN1CCN(c2ccc(S(=O)(=O)N3CCCCC3)cc2NC(=O)Cc2ccc(Cl)c(Cl)c2)CC1	-	-	0	86	49
CC(=O)Oc1ccc(C(=O)Cc2ccc3ccccc3n2)c(O)c1C	0	0	0	0	0
NC(=S)N/N=C/c1cccc(O)c1O	0	0	0	0	0
CCC(=O)c1ccc(OC(=O)c2ccc(Br)o2)cc1	0	0	0	34.7	44.2
CC(=O)c1sc2nsc(SCCN3CCCCC3)c2c1N	0	0	0	0	0
CC(C)(C)C(=O)NC(=S)NNC(=O)c1ccc(-c2ccccc2)cc1	197	117	0	108	117
CC(C)=CCC[C@](C)(O[C@@H]1O[C@H](CO[C@@H]2O[C@H](CO)[C@@H](O)[C@H](O)[C@H]2O)[C@@H](O)[C@H](O)[C@H]1O)C1CC[C@]2(C)C1C(=O)CC1[C@@]3(C)CC[C@H](O[C@H]4O[C@@H](CO)[C@H](O)[C@@H](O)[C@@H]4O)C(C)(C)C3CC[C@]12C (stereo partly drawn)	-	-	0	0	0
Cc1ccc(-c2oc3ccccc3c(=O)c2O)cc1	0	0	0	0	0
NS(=O)(=O)c1ccc(NC(=O)COC(=O)/C(=C/c2cccs2)c2cccs2)cc1	0	0	0	0	0
Cc1ccc(C2CC(=O)c3cnn(-c4nc(C)cc(C)n4)c3C2)cc1 (stereo not drawn)	0	0	0	0	0

Screening data as filed in PubChem.
